Test results as given in ChEMBL document CHEMBL1143850, “Direct inactivation of human immunodeficiency virus type 1 by a novel small-molecule entry inhibitor, DCM205” (Antimicrob Agents Chemother, 2007).
Calls of active or inactive are those of the source. No cut-off for these calls is given here.

Assays:
[1] = tested on: Human immunodeficiency virus 1; experiment: Antiviral activity against B clade X4 tropic HIV1 NL43 in HeLa H1-JC.37 cells by focal infectivity assay; format: functional, organism-based; settings: Human immunodeficiency virus 1, NL43, HeLa
Method in brief: (§1)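 HeLa H1-JC.37 cells were seeded at 4.5 x 10^3/well and grown overnight at 37°C. Drug was added in DMEM/0.1% FBS for 1 h. Cells then adsorbed 20–60 FFU of virus with drug for 1–2 h. FBS was raised to 10% with drug held constant, then cells were incubated 4 days. Foci were immunostained and counted as % of no-drug control. EC50 came from a regression line; ≥5 wells, ≥3 experiments.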

[2] = tested on: Human immunodeficiency virus 1; experiment: Binding affinity to HIV1 ogp140 at by SPR competition study in presence of gp120 MAb b12
[3] = tested on: Human immunodeficiency virus 1; experiment: Antiviral activity against B clade R5 tropic HIV1 BaL in HeLa H1-JC.37 cells by focal infectivity assay; format: functional, organism-based; settings: Human immunodeficiency virus 1, BaL; method in brief: as §1
[4] = tested on: Human immunodeficiency virus 1; experiment: Antiviral activity against HIV1 NL43 in HeLa H1-JC.37 cells after 2 hrs by p24 antigen capture ELISA; format: functional, organism-based
Method in brief: (§2)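 NL4-3 was preincubated with drug for 2 h at 37°C and diluted 400-fold in medium with 0.1% FBS. It was added to CEMx174 (5 x 10^4/well), PHA-stimulated PBMCs (1 x 10^4/well) or HeLa H1-JC.37 cells (4.5 x 10^4/well) for 2 h. Cells were washed twice by centrifugation, resuspended in 10% FBS, and cultured 4 days at 37°C. Supernatant p24 was measured by antigen-capture ELISA.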

[5] = tested on: Human immunodeficiency virus 1; experiment: Binding affinity to HIV1 ogp140 by SPR competition study in presence of gp41 MAb 5F3
Method in brief: (§3)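 SPR was run at 25°C in HBS-P (pH 7.4). MAbs (10 µg/ml) were captured on immobilized goat anti-human Ig. 50 nM oligomeric gp140 was preincubated 30 min with 0, 1, 5 or 10 µM drug, then injected 1 min at 20 µl/min with 2 min dissociation. Surfaces were regenerated with 146 mM H3PO4. Responses were double-referenced and normalized to MAb capture level.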

[6] = tested on: Human immunodeficiency virus 1; experiment: Antiviral activity against C clade R5 tropic HIV1 97ZA009 in HeLa H1-JC.37 cells by focal infectivity assay; format: functional, organism-based; settings: Human immunodeficiency virus 1, 97ZA009, HeLa; method in brief: as §1
[7] = tested on: Human immunodeficiency virus 1; experiment: Antiviral activity against HIV1 NL43 in PBMCs after 2 hrs by p24 antigen capture ELISA; format: functional, organism-based; method in brief: as §2
[8] = tested on: Human immunodeficiency virus 1; experiment: Antiviral activity against A clade R5 tropic HIV1 92RW016 in HeLa H1-JC.37 cells by focal infectivity assay; format: functional, organism-based; settings: Human immunodeficiency virus 1, 92RW016, HeLa; method in brief: as §1
[9] = tested on: Human immunodeficiency virus 1; experiment: Antiviral activity against C clade R5 tropic HIV1 98TZ013 in HeLa H1-JC.37 cells by focal infectivity assay; format: functional, organism-based; settings: Human immunodeficiency virus 1, 98TZ013, HeLa; method in brief: as §1
[10] = tested on: Human immunodeficiency virus 1; experiment: Antiviral activity against E clade R5 tropic HIV1 93TH078 in HeLa H1-JC.37 cells by focal infectivity assay; format: functional, organism-based; settings: Human immunodeficiency virus 1, 93TH078, HeLa; method in brief: as §1
[11] = tested on: Human immunodeficiency virus 1; experiment: Binding affinity to HIV1 ogp140 by SPR competition study in presence of gp41 MAb F240; method in brief: as §3
[12] = tested on: Human immunodeficiency virus 1; experiment: Antiviral activity against B clade X4 R5 tropic HIV1 89.6 in HeLa H1-JC.37 cells by focal infectivity assay; format: functional, organism-based; settings: Human immunodeficiency virus 1, 89.6, HeLa; method in brief: as §1
[13] = tested on: Human immunodeficiency virus 1; experiment: Antiviral activity against B clade X4 R5 tropic HIV1 92HT593 in HeLa H1-JC.37 cells by focal infectivity assay; format: functional, organism-based; settings: Human immunodeficiency virus 1, 92HT593, HeLa; method in brief: as §1
[14] = tested on: Human immunodeficiency virus 1; experiment: Antiviral activity against B clade R5 tropic HIV1 92TH014 in HeLa H1-JC.37 cells by focal infectivity assay; format: functional, organism-based; settings: Human immunodeficiency virus 1, 92TH014, HeLa; in the assay text read “dual tropic” for “R5 tropic”; method in brief: as §1
[15] = tested on: Human immunodeficiency virus 1; experiment: Antiviral activity against B clade X4 tropic HIV1 HXBc2 in HeLa H1-JC.37 cells by focal infectivity assay; format: functional, organism-based; settings: Human immunodeficiency virus 1, HXBc2, HeLa; method in brief: as §1
[16] = tested on: Human immunodeficiency virus 1; experiment: Antiviral activity against HIV1 NL43 in HeLa H1-JC.37 cells after 2 hrs by focal infectivity assay; format: functional, organism-based
Method in brief: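 NL4-3 stock (10^5 FFU/ml) was preincubated with drug (0–30 µM) for 2 h at 37°C, then diluted 400-fold in DMEM/0.1% FBS so drug fell below inhibitory levels. The mixture was added to HeLa H1-JC.37 cells for 2 h adsorption. FBS was raised to 10% and cells were incubated 4 days. Focus immunostaining followed, with five replicate wells per concentration.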

[17] = tested on: Human immunodeficiency virus 1; experiment: Antiviral activity against B clade R5 tropic HIV1 SF162 in HeLa H1-JC.37 cells by focal infectivity assay; format: functional, organism-based; settings: Human immunodeficiency virus 1, SF162, HeLa; method in brief: as §1
[18] = tested on: Human immunodeficiency virus 1; experiment: Antiviral activity against HIV1 NL43 in CEMx174 cells after 2 hrs by p24 antigen capture ELISA; format: functional, organism-based; method in brief: as §2
[19] = Cytotoxicity against human HeLa H1-JC.37 cells; format: cell-based
[20] = tested on: Simian immunodeficiency virus; experiment: Antiviral activity against R5 tropic SIV mac239 in HeLa H1-JC.37 cells by focal infectivity assay; format: functional, organism-based; method in brief: as §1
[21] = tested on: Human immunodeficiency virus 1; experiment: Antiviral activity against HIV1 NL43 in HeLa H1-JC.37 cells pretreated for 2 hrs before viral challenge by FIA; format: functional, organism-based
Method in brief: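 HeLa H1-JC.37 cells (4.5 x 10^3/well, seeded overnight) were exposed to drug in DMEM/0.1% FBS for 2 h, then washed twice. They were infected with 20–60 FFU NL4-3 for 2 h. Volume was brought to 200 µl at 10% FBS and cells were incubated 4 days at 37°C. Readout was focus counting. A control arm added drug together with virus.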

EC50 [1]: 330 nM
Activity [2]: Active
EC50 [3]: 850 nM
Activity [5]: Active
EC50 [6]: 2300 nM
EC50 [8]: 700 nM
EC50 [9]: 190 nM
EC50 [10]: 500 nM
Activity [11]: Active
EC50 [12]: 410 nM
EC50 [13]: 340 nM
EC50 [14]: 190 nM
EC50 [15]: 530 nM
EC50 [17]: 400 nM
EC50 [20]: 1200 nM
SMILES: O=S(=O)(/C=C/c1cc(O)c(O)c(O)c1)CS(=O)(=O)/C=C/c1cc(O)c(O)c(O)c1
Activity [4]: Active
Activity [7]: Active
Activity [16]: Active
Activity [18]: Active
IC50 [19]: 170000 nM
Activity [21]: inactive
